In the library only some 2.3% were active in any assay of this set; here they are far more common.
Calb FLC = C. albicans growth modulation with fluconazole. growth inhibition, % (no concentration beside the values). C. albicans CaCi-2 (fluconazole-resistant clinical isolate) + fluconazole, Alamar Blue growth, 48 h. actives 0.57% (n = 300,000);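 active = growth inhibition above about 58% in most replicates, limit read from the data, passing the limit was not always enough; inconclusive = exactly half the replicates above a set limit; inactive = most replicates below a set limit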;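 note: all wells also contain fluconazole at 8 µg/ml as a sub-toxic cotreatment; 0% = median of DMSO wells and 100% = median of geldanamycin control wells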
ASAP1 inh = inhibitors of human ASAP1 ArfGAP activity | ASAP1-stimulated ARF1 GTP hydrolysis, GDP FP detection | actives 0.19% (n = 360,000) | Q9ULH1 | inhibition, % at 16.5 µM; in the data active = inhibition above about 25%;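 note: 0% = vehicle with enzyme and substrate and 100% = no enzyme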
ARFGAP1 inhibitor = inhibits rat ARF GTPase activating protein 1; Q62848; Arfgap1-stimulated ARF1 GTP hydrolysis, GDP FP detection; inhibition, % at 16.5 µM; actives 0.26% (n = 360,000);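 active = inhibition above a per-plate limit, mean inhibition of low control wells plus 3 SD, cut at about 25% in these data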;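 note: 0% = DMSO wells with enzyme and 100% = wells lacking Arfgap1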
Target sequence (Q62848 1-136 limits assumed): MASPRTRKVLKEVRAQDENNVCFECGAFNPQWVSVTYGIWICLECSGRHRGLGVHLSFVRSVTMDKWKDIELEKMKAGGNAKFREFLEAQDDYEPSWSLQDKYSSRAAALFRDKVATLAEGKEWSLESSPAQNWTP
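Assay system: Rat Arfgap1 GAP domain (His6, aa 1-136), purified enzyme | Buffer or medium: HEPES 25 mM pH 7.5, NaCl 150 mM, MgCl2, DTT | Schedule: GTP hydrolysis reaction 2 h at 25 °C | Signal: FP of antibody-bound GDP Alexa 633 tracer, ex 620/em 688 nm | Measure: Percent inhibition of Arfgap1-stimulated GTP hydrolysis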
HGIII-sPLA2 inh = Blocks human group III sPLA2 activity. AID 743126. Q9NZ20. inhibition, % at 12.2 µM. actives 0.56% (n = 370,000). QFRET BODIPY PC-A2 liposome hydrolysis, fluorescence;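 active = inhibition above mean plus 3 SD of compounds lying within the high and low control bounds, cut at about 19% in these data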;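 note: 0% = median of test compound wells and 100% = no enzyme DMSO wells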
Target sequence (Q9NZ20 whole entry, looked up): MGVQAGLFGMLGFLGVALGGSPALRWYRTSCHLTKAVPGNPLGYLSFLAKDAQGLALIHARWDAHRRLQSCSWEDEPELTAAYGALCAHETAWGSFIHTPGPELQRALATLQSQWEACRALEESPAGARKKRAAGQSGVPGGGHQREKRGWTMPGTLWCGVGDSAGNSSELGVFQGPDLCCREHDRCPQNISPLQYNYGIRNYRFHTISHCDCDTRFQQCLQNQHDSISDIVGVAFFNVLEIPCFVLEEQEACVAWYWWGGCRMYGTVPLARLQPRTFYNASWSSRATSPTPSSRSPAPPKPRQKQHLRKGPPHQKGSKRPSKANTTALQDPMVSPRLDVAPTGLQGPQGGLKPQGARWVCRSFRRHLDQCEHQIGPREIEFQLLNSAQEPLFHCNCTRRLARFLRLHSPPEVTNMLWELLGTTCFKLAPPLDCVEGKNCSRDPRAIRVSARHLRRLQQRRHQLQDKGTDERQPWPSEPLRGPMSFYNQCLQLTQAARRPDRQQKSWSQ
SKKanGAS inh = inhibitors of SKKanGAS S. pyogenes growth in kanamycin (SK-promoter or general growth effect) | BacTiter-Glo, 6 h | inhibition, % at 7.5 µM | actives 1.3% (n = 300,000);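 active = mean replicate score, as percent of positive control median, at least 50; inconclusive = mean below 50 but one replicate at or above 50; inactive = mean and every replicate below 50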;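 note: strain carries kanamycin resistance gene driven by streptokinase promoter and grows in 40 µg/ml kanamycin; loss of luminescence reflects streptokinase promoter inhibition or plain growth inhibition; 0% = median of DMSO wells and 100% = positive control at its reference dose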
sPLA2 confirm = human GIII-sPLA2 inhibition, confirmation | actives 34% (n = 2,000) | AID 743280 | recombinant hGIII-sPLA2, BODIPY PC-A2 QFRET fluorescence | shares compounds with HGIII-sPLA2 inh | inhibition, % at 12.2 µM;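 active = mean inhibition across triplicates above the hit cutoff set in the earlier primary screen, cut at about 19% in these data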;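 note: 0% = enzyme with DMSO and 100% = DMSO wells lacking enzyme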
BODIPY interf = counter-screen for HGIII-sPLA2 inhibitors: 535nm fluorescence interference; inhibition, % at 12.2 µM; AID 743282; shares compounds with HGIII-sPLA2 inh; actives 8.5% (n = 2,000); BODIPY FL product fluorescence interference, QFRET;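 active = average inhibition above the solvent-only control mean plus 3 SD, cut at about 6% in these data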;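 note: 0% = DMSO with substrate plus product and 100% = DMSO with substrate alone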
BODIPY interf DR = counter-screen for HGIII-sPLA2 inhibitors: 535nm fluorescence interference, dose response | 240 tested, under 10 active | BODIPY FL product fluorescence interference, cell-free | shares compounds with HGIII-sPLA2 inh | IC50, µM | AID 743455;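 active = IC50 at or below 10 µM; inactive = IC50 above 10 µM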
An asterisk follows results filed as active; ? = inconclusive; nt = no result shown.

SMILES	Calb FLC	ASAP1 inh	ARFGAP1 inhibitor	HGIII-sPLA2 inh	SKKanGAS inh	sPLA2 confirm	BODIPY interf	others
COC(=O)c1cc(-c2cccc(OCc3ccccc3)c2)c(=O)n2c1CCC2	nt	nt	nt	0	nt	nt	nt
CCNC(=S)NNc1nnc(-c2ccccc2)c(-c2ccccc2)n1	?	-1	2	24*	1	50*	0	BODIPY interf DR=>122
CC(=O)C1=C(O)C(=O)N(C)C1c1ccccc1[N+](=O)[O-] (stereo unspecified)	-19	13	10	25*	0	-1	-2
COC(=O)[C@]12C[C@H](CC(=O)NCc3cccs3)C(=O)N(CCc3ccc(OC)c(OC)c3)C1=C[C@H](C(C)(C)C)O[C@@H]2C	nt	-18	6	-12	nt	nt	nt
Cc1noc(C)c1C(=O)N1CCC1(C)C(=O)NS(=O)(=O)c1cccc(OC(F)F)c1 (stereo unspecified)	nt	5	-8	3	nt	nt	nt
CCOc1ccc(OCC)c(NC(=O)CCCN2C(=S)NC(C)(C)CC2C)c1 (stereo unspecified)	?	-2	0	25*	3	24*	-13
Cc1ccc(-c2nc3ncccc3o2)cc1NC(=S)NC(=O)c1ccco1	13	11	-4	4	-1	nt	nt
Oc1ccccc1C1Nc2cccc3cccc(c23)N1	1	7	0	2	21	nt	nt
COc1ccc2nc(Nc3ccccc3)sc2c1	53	-11	-7	-18	1	nt	nt
Cc1cc(C)nc(Sc2ccc([N+](=O)[O-])cc2[N+](=O)[O-])n1	-4	2	-5	20*	1	3	-1
C=CCNC(=O)COc1ccccc1C#N	19	-1	7	7	-5	nt	nt
CCN1/C(=C/c2ccc3ccccc3[n+]2CCCS(=O)(=O)[O-])C=Cc2cc(C)ccc21	-4	6	7	12	15	nt	nt
Cc1cnn(CCC(=O)NNC(=S)NCC(C)C)c1	4	11	5	22*	4	8	-2
Cn1c(=O)cc(OCCCC(=O)Nc2cc(-c3ccncc3)ccn2)c2ccccc21	nt	nt	nt	3	nt	nt	nt
COc1ccc2c(-c3ccccc3)cc(SCC(N)=O)nc2c1	22	10	21	20*	-6	4	-17
NC(=S)Nn1c(-c2ccccc2)nc2ccccc2c1=O	31	-15	12	19*	-1	6	0
CN(C)S(=O)(=O)c1cccc(NC(=S)N/N=C/c2cc(Br)ccc2O)c1	81*	15	3	39*	107*	28*	11*
CN(c1ccccc1)c1cc(=O)[nH]c(=O)[nH]1	2	-3	15	28*	-1	-1	-3
O=C(CN1CCc2ccccc2C1)Nc1ccccc1Cl	-4	-6	2	-3	8	nt	nt
CCn1c(COc2ccccc2)nnc1SCC(=O)Nc1ccc(S(=O)(=O)Nc2cc(C)nc(C)n2)cc1	nt	nt	nt	-14	nt	nt	nt
C[C@@H]1CN([C@@H](C)CO)S(=O)(=O)c2ccc(-c3ccccc3)cc2O[C@@H]1CN(C)Cc1ccccc1C(=O)O	nt	10	1	-12	nt	nt	nt
Cc1ccc(S(=O)(=O)NCC(=O)N2CCN(c3ccccn3)CC2)s1	nt	nt	nt	16	nt	nt	nt
COCC(=O)N(c1ccc(C(C)C)cc1)C1C=CS(=O)(=O)C1 (stereo unspecified)	-5	1	2	19*	-2	-4	-8
COC(=O)C1CN(Cc2ccccc2)CCS(=O)(=O)N1Cc1ccc(OC)cc1 (stereo unspecified)	nt	nt	nt	0	nt	nt	nt
Cc1cc(-c2nc3ncccc3o2)ccc1NC(=S)NC(=O)c1ccco1	13	1	7	21*	33	8	-22
SMILES	Calb FLC	ASAP1 inh	ARFGAP1 inhibitor	HGIII-sPLA2 inh	SKKanGAS inh	sPLA2 confirm	BODIPY interf	others
O=C(NNC(=S)NCc1ccccc1)c1ccccc1OC(F)F	14	10	-2	20*	-1	31*	3	BODIPY interf DR=>122
CCOc1cccc(C2c3c(oc4ccccc4c3=O)C(=O)N2c2ccccn2)c1 (stereo unspecified)	10	-1	4	-2	-1	nt	nt
CCOC(=O)[C@H]1[C@H]2COc3cc(OC)ccc3[C@@H]2N2C(=O)c3cc(C)ccc3NC(=O)[C@@]12C	nt	-2	-1	17	nt	nt	nt
CCCCNC(=O)c1c(N)[nH]c(C(=O)c2ccccc2)c1-c1ccccn1	nt	2	8	19*	nt	9	-9
CC(OC(=O)c1n[nH]c2ccccc12)C(=O)NC1CCCCC1C (stereo unspecified)	nt	8	1	-4	nt	nt	nt
COc1cc2c(cc1OC)C(c1ccccc1)=NCC2	-1	-10	7	27*	0	0	-11
Brc1ccc2ncnc(NCc3ccco3)c2c1	8	-4	-4	-2	13	nt	nt
CCCCNCc1nc2ccccc2c(=O)[nH]1	0	9	19	27*	9	15	-2
O=C(NN1C(=O)c2ccccc2NC1c1ccccn1)c1ccc([N+](=O)[O-])cc1 (stereo unspecified)	-2	1	2	25*	1	9	-5
CCN(CC)S(=O)(=O)c1ccc(C(=O)Oc2coc(CSc3nc(C)cc(C)n3)cc2=O)cc1	-9	-3	-2	21*	4	-29	-29
CC(C)Sc1cc(N2CCCC2)nc(-c2ccccc2Cl)n1	13	-3	1	22*	-11	3	-7
O=C1/C(=C/c2ccccn2)SC(=S)N1Nc1ncc(C(F)(F)F)cc1Cl	nt	-5	-17	21*	nt	32*	-1	BODIPY interf DR=>122
CCCCC(=O)Nc1ccc(NC(=S)NC(=O)c2ccco2)cc1OC	7	2	5	31*	9	18	-9
Cc1cccc2c1CCC1CN(Cc3ccccc3)S(=O)(=O)N21 (stereo unspecified)	nt	nt	nt	-4	nt	nt	nt
COc1ccc(Nc2ccc3c(c2)=NC2(CCCCC2)[N+]=3[O-])cc1	76	-15	0	14	7	nt	nt
CN(C)c1ccc(/C=N/NC(=S)NCc2ccco2)cc1	3	8	6	26*	-7	14	-4
O=C(COc1ccccc1O)NCCN1CCOCC1	0	-2	17	20*	-2	12	-2
Cc1ccc(CNC(=O)CSc2nc3[nH]ncc3c(=O)[nH]2)cc1	-16	-6	-11	19*	-6	-2	-5
CCNC(=S)NNC(=S)NCc1ccccc1	7	8	8	21*	-11	39*	-3	BODIPY interf DR=>122
C=CCN=c1scc(-c2ccco2)n1/N=C/c1ccc(O)c(O)c1O	-5	6	-13	24*	-3	37*	-1	BODIPY interf DR=>122
O=C1c2ccccc2C(=O)c2c1ccc(O)c2O	nt	-19	-14	21*	nt	11	-2
COc1ccccc1CCC[C@H](CCS(=O)(=O)C(C)C)CC1CCCCC1	nt	nt	nt	-1	nt	nt	nt

Compound activity deposited in PubChem by several laboratories.
